Calls of active or inactive are those of the source. The calls are words filed in the database; no cut-off is given here.
Legend:
HEp-2 [1] = assay: Cytotoxicity against human HEp-2 cells assessed as reduction in MTS absorbance at 100 uM by MTS assay; assay type: cell-based; design: scale not given: the % may be the effect or the level left; conditions: hep-2, 100 µM
Summary of the method: (§1)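 HEp-2 cells were seeded at 5000/well and treated 24 h later with compound (two doses) alongside 1% DMSO and media controls, in triplicate. After 24 h treatment, medium was replaced with fresh supplemented DMEM. MTS/PMS was added for 4 h and absorbance read at 490 nm. Results are expressed as % MTS reduction relative to 1% DMSO-treated cells.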

HEp-2 [2] = assay: Cytotoxicity against human HEp-2 cells assessed as reduction in MTS absorbance at 25 uM by MTS assay; assay type: cell-based; conditions: hep-2, 25 µM; summary of the method: as §1
HEp-2 [3] = assay: Cytotoxicity against human HEp-2 cells assessed as decrease in cell integrity at 25 uM by LDH assay; assay type: cell-based; design: scale not given: the % may be the effect or the level left; conditions: hep-2, 25 µM
Summary of the method: (§2)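 HEp-2 cells were seeded at 5000/well and treated 24 h later at two doses, with 1% DMSO and media-only controls, in triplicate, for 8 h. Maximum-release wells were lysed with 0.8% Triton X-100 45 min before supernatant collection. Supernatant was incubated with CytoTox reagent for 30 min, then stop solution, and read at A490. Extracellular LDH is given as % of maximum release.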

Chlamydia pecorum [4] = assay: Antibacterial activity against Chlamydia pecorum G (MC/MarsBar;CpG) infected in McCoy B cells assessed as log reduction in infectivity unit at 25 uM measured after 44 hrs; assay type: functional, organism-based; conditions: VR629 G (MC/MarsBar;CpG)
Summary of the method: (§3)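 C. trachomatis D was grown in HEp-2 cells and C. pecorum G in McCoy B cells, in high-glucose DMEM with 10% heat-inactivated FCS, 4 mM alanyl-glutamine, streptomycin and gentamicin. Cells were seeded at 20,000/well 24 h before infection, at MOI 12 (CtD) or MOI 4 (CpG). Infection was synchronised by centrifugation at 500×g, 28 °C, 30 min. Dose series added 16 h PI, with 1% DMSO and media controls. Read-out was IFU/mL; n=3.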

Chlamydia trachomatis [5] = assay: Antibacterial activity against Chlamydia trachomatis D (D/UW-3/Cx; CtD) infected in HEp-2 cells assessed as log reduction in infectivity unit at 25 uM measured after 44 hrs; assay type: functional; summary of the method: as §3
Chlamydia trachomatis [6] = assay: Antibacterial activity against Chlamydia trachomatis D (D/UW-3/Cx; CtD) infected in HEp-2 cells assessed as reduction in bacterial titer at 50 to 100 uM measured after 44 hrs; assay type: functional, organism-based; conditions: dose 50-100 µM; summary of the method: as §3
Chlamydia pecorum [7] = assay: Antibacterial activity against Chlamydia pecorum G (MC/MarsBar;CpG) infected in McCoy B cells assessed as reduction in bacterial titer at 50 to 100 uM measured after 44 hrs; assay type: functional, organism-based; conditions: VR629 G (MC/MarsBar;CpG), dose 50-100 µM; summary of the method: as §3
Staphylococcus aureus = assay: Antibacterial activity against Staphylococcus aureus assessed as growth inhibition at 50 uM; assay type: functional, organism-based
Summary of the method: (§4)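 Broth microdilution MIC in cation-adjusted Mueller Hinton broth. Compound was 2-fold serially diluted from 32 µg/mL (approx. 50 µM) to 0.015 µg/mL. The inoculum was about 5×10⁵ CFU/mL from overnight cultures. Plates were incubated at 37 °C with shaking for 24 h. MIC was the lowest concentration without growth; technical triplicate.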

Neutrophil elastase = biological target: T1, Neutrophil elastase (Homo sapiens, UniProt P08246); assay: Inhibition of human neutrophil elastase using methoxysuccinyl-Ala-Ala-Pro-Val-pNA as substrate incubated for 15 min
T1 sequence (P08246 whole entry): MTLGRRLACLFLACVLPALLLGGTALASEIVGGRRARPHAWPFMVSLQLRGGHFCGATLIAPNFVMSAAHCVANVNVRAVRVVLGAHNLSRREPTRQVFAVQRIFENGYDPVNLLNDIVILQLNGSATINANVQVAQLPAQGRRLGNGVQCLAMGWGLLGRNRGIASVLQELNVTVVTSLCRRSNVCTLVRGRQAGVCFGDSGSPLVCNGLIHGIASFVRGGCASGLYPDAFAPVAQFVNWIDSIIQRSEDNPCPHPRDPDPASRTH

Pseudomonas aeruginosa = assay: Antibacterial activity against Pseudomonas aeruginosa assessed as growth inhibition at 50 uM; assay type: functional, organism-based
Summary of the method: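 P. aeruginosa PAO1 was grown overnight in fluorescent broth (pH 7.0) at 37 °C with shaking, diluted 1/1000 with added MgSO₄, and given compound at 50 or 100 µM final. DMSO controls were 0.5% or 1%. OD600 and fluorescence (ex 405/em 460 nm) were read every 15 min for 24 or 48 h. Pyoverdine was quantified as area under the curve.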

[8] = biological target: T2, Probable periplasmic serine endoprotease DegP-like (Chlamydia trachomatis, UniProt P18584); assay: Inhibition of recombinant ctHtrA serine protease using MeOCoum-ENLHLPLPI1F-D as substrate pretreated for 10 min followed by substrate addition and measured after 30 minutes
T2 sequence (P18584 whole entry): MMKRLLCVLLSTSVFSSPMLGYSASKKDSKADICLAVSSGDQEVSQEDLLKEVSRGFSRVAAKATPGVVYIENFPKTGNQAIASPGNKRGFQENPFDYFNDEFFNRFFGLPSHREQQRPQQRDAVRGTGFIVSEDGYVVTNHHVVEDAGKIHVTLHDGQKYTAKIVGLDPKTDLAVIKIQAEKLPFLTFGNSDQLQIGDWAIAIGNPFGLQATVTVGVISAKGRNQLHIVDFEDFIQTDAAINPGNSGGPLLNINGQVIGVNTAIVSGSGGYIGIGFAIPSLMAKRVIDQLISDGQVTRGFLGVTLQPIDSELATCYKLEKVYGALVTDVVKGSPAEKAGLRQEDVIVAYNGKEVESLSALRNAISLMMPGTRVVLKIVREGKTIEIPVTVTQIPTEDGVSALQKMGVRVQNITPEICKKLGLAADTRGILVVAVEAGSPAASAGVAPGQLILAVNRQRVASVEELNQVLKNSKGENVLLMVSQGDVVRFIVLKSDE
Summary of the method: (§5)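 Recombinant CtHtrA was tested against a six-dose inhibitor series in 50 mM Tris, 20 mM MgCl₂, pH 7.0. Plates were shaken before each of multiple reads per well. Each dose was run in triplicate, with a JO146 dose series (n=3) and DMSO controls (n=6). Relative inhibition is IC50(JO146)/IC50(compound), because IC50 varied between batches.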

[9] = biological target: T3, Probable periplasmic serine endoprotease DegP-like (Chlamydia trachomatis) (UniProt P18584); assay: Ratio of JO146 IC50 to test compound IC50 for inhibition of recombinant ctHtrA serine protease using Me0Coum-ENLHLPLPI1F-D as substrate pretreated for 10 minutes followed by substrate addition and measured after 30 minutes; summary of the method: as §5
T3 sequence (whole entry): T2 sequence (P18584 whole entry)

Escherichia coli = assay: Antibacterial activity against Escherichia coli assessed as growth inhibition at 50 uM; assay type: functional, organism-based; summary of the method: as §4
HEp-2 [10] = assay: Cytotoxicity against human HEp-2 cells assessed as decrease in cell integrity at 100 uM by LDH assay; assay type: cell-based; design: scale not given: the % may be the effect or the level left; conditions: hep-2, 100 µM; summary of the method: as §2

Structure (SMILES)	Activity (HEp-2 [1])	Activity (HEp-2 [2])	Activity (HEp-2 [3])	Activity (Chlamydia pecorum [4])	Activity (Chlamydia trachomatis [5])	Activity (Chlamydia trachomatis [6])	Activity (Chlamydia pecorum [7])	Activity (Staphylococcus aureus)	IC50 (Neutrophil elastase)	Activity (Pseudomonas aeruginosa)	IC50 [8]	Ratio IC50 [9]	Activity (Escherichia coli)	Activity (HEp-2 [10])
CC(C)C(NC(=O)[C@@H]1CCCN1C(=O)[C@@H](NC(=O)OCc1ccccc1)C(C)(C)C)P(=O)(Oc1ccccc1)Oc1ccccc1 (some centres not stated)	Toxic	Non-Toxic	<= 3.4%	–	–	–	–	–	–	–	–	–	–	–
CC(C)C(NC(=O)[C@@H]1CCCN1C(=O)[C@@H](NC(=O)NC(C)(C)C)C(C)(C)C)P(=O)(Oc1ccccc1)Oc1ccccc1 (some centres not stated)	Toxic	Non-Toxic	<= 3.4%	–	–	–	–	–	–	–	–	–	–	–
CC(C)C(NC(=O)C(C)n1cccc(NC(=O)OC(C)(C)C)c1=O)P(=O)(Oc1ccccc1)Oc1ccccc1 (configuration not stated)	<= 25%	–	–	Active	Active	Active	Active	–	–	–	–	–	–	–
CC(C)C(NC(=O)[C@@H]1CCCN1C(=O)[C@@H](NC(=O)OC(C)(C)C)C(C)C)P(=O)(Oc1ccccc1)Oc1ccccc1 (some centres not stated)	<= 25%	–	<= 3.4%	Active	Active	–	–	inactive	1.15 µM	inactive	12.5 µM	1	inactive	–
CCC(C)C(NC(=O)Cn1cccc(NC(=O)Oc2ccccc2)c1=O)P(=O)(Oc1ccccc1)Oc1ccccc1 (configuration not stated)	<= 25%	–	–	Active	Active	–	–	–	–	–	–	–	–	–
CCC(C)C(NC(=O)C(C)n1cccc(NC(=O)Oc2ccccc2)c1=O)P(=O)(Oc1ccccc1)Oc1ccccc1 (configuration not stated)	<= 25%	–	–	Active	Active	–	–	–	–	–	19.8 µM	–	–	–
CC(C)C(NC(=O)C(C)n1cccc(NC(=O)Oc2ccccc2)c1=O)P(=O)(Oc1ccccc1)Oc1ccccc1 (configuration not stated)	<= 25%	–	–	Active	Active	Active	Active	–	–	–	41.8 µM	–	–	–
CCC(C)C(NC(=O)[C@@H]1CCCN1C(=O)[C@@H](NC(=O)OC(C)(C)C)C(C)(C)C)P(=O)(Oc1ccccc1)Oc1ccccc1 (some centres not stated)	–	–	<= 3.4%	–	–	–	–	inactive	13.5 µM	inactive	10.3 µM	1.22	inactive	–
CCC(C)C(NC(=O)[C@@H]1CCCN1C(=O)[C@@H](NC(=O)C(C)(C)C)C(C)(C)C)P(=O)(Oc1ccccc1)Oc1ccccc1 (some centres not stated)	Toxic	Non-Toxic	<= 3.4%	Active	Active	–	–	–	–	–	–	–	–	–
CC(C)C(NC(=O)Cn1cccc(NC(=O)Oc2ccccc2)c1=O)P(=O)(Oc1ccccc1)Oc1ccccc1 (configuration not stated)	<= 25%	–	–	Active	Active	Active	Active	–	–	–	–	–	–	–
CCC(C)C(NC(=O)C(C)n1cccc(NC(=O)OC(C)(C)C)c1=O)P(=O)(Oc1ccccc1)Oc1ccccc1 (configuration not stated)	<= 25%	–	–	Active	Active	–	–	–	–	–	128 µM	–	–	< 10%
CCC(C)C(NC(=O)[C@@H]1CCCN1C(=O)[C@@H](NC(=O)OCc1ccccc1)C(C)(C)C)P(=O)(Oc1ccccc1)Oc1ccccc1 (some centres not stated)	Toxic	Non-Toxic	<= 3.4%	–	–	Active	Active	–	–	–	24.9 µM	–	–	–
CCC(C)C(NC(=O)[C@@H]1CCCN1C(=O)[C@@H](NC(=O)NC(C)(C)C)C(C)(C)C)P(=O)(Oc1ccccc1)Oc1ccccc1 (some centres not stated)	Toxic	Non-Toxic	<= 3.4%	–	–	–	–	–	–	–	–	–	–	–
CC(C)C(NC(=O)[C@@H]1CCCN1C(=O)[C@@H](NC(=O)OC(C)(C)C)C(C)(C)C)P(=O)(Oc1ccccc1)Oc1ccccc1 (some centres not stated)	–	–	<= 3.4%	–	–	–	–	inactive	3.02 µM	inactive	9.3 µM	1.34	inactive	–

Source: ChEMBL document CHEMBL4840314, “Optimization of peptide-based inhibitors targeting the HtrA serine protease in Chlamydia: Design, synthesis and biological evaluation of pyridone-based and N-Capping group-modified analogues” (Eur J Med Chem, 2021)
